49 molecules from ChEMBL document CHEMBL3259739, “Synthesis and structure-activity relationship of trisubstituted thiazoles as Cdc7 kinase inhibitors” (Eur J Med Chem, 2014) can be followed below.

Molecules are shown by their SMILES. Where only a bound is given, the exact number is not on record here.

For data set [1], the target named is Cyclin-dependent kinase 2/cyclin E1 (Homo sapiens, UniProt P24941). Description: Inhibition of CDK2/Cyclin-E (unknown origin) using maltose binding protein as substrate by HTRF assay. Type of data set: protein-complex assay.
Data set [2] deals with T1, CDC7/DBF4 (Cell division cycle 7-related protein kinase/Activator of S phase kinase) (Homo sapiens, UniProt O00311). The data set can be described thus: Inhibition of Cdc7/Dbf4 (unknown origin)-mediated phosphorylation of MCM2 by protein-A luminescent proximity homogenous assay. The format is protein-complex assay.
Data set [3] concerns the target T1, CDC7/DBF4 (Cell division cycle 7-related protein kinase/Activator of S phase kinase). The data set can be described thus: Inhibition of Cdc7/Dbf4 in human HCT116 cells assessed as reduction of MCM2 phosphorylation after 14 hrs. Type of data set: cell-based, HCT-116. The essentials:
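HCT-116 cells were exposed to inhibitor across a 22-point dose response for 14 h. They were then immunostained for phospho-serine MCM2 using an Alexa Fluor 488 secondary, with a Hoechst nuclear counterstain. The percentage of cells with phospho-MCM2 signal above a threshold was scored by high-content imaging, and IC50 values were derived from that.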

Data set [4] is described as follows: Intrinsic clearance in rat liver microsomes at 1 uM after 30 mins by reverse phase HPLC analysis in presence of NADPH. The format is ADME. Particulars: read-out: CLH. The essentials:
(§1)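 Reactions were stopped with MeCN after 0 or 30 min. Samples were analysed by reverse-phase HPLC–tandem MS to give intrinsic clearance (µl/min/mg).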

Data set [5] can be described thus: Intrinsic clearance in human liver microsomes at 1 uM after 30 mins by reverse phase HPLC analysis in presence of NADPH. The format is ADME. Particulars: read-out: CLH. The essentials:
as §1

The target of data set [6] is CDC7/DBF4 (Cell division cycle 7-related protein kinase/Activator of S phase kinase) (Homo sapiens) (UniProt Q9UBU7+O00311). The data set can be described thus: Ratio of IC50 for Cdc7/Dbf4 in human HCT116 cells to IC50 for Cdc7/Dbf4 (unknown origin). The following applies: HCT-116. The format is cell-based.
The next data set is filed under the species Homo sapiens. Description: Selectivity ratio of IC50 for CDK2/Cyclin-E (unknown origin) to IC50 for Cdc7/Dbf4 (unknown origin).

T1 sequence (Q9UBU7 whole entry): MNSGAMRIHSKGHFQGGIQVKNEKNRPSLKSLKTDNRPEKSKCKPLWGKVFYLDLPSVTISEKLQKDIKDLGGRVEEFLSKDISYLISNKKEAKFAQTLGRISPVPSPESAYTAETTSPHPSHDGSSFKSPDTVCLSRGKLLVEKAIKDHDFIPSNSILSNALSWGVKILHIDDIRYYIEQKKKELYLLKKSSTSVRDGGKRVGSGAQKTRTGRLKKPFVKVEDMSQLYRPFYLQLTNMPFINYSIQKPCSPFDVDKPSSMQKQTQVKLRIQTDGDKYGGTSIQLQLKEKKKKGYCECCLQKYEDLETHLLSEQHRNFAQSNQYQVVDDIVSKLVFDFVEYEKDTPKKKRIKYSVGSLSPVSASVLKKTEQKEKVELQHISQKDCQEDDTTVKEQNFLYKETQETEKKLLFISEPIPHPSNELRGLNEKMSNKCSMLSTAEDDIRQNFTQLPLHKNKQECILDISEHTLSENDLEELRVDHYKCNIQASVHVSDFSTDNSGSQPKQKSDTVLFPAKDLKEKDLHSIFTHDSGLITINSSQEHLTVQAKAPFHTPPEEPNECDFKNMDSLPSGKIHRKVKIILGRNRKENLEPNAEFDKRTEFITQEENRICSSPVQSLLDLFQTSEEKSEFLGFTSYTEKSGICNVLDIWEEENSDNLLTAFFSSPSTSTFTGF
T1 sequence (O00311 whole entry): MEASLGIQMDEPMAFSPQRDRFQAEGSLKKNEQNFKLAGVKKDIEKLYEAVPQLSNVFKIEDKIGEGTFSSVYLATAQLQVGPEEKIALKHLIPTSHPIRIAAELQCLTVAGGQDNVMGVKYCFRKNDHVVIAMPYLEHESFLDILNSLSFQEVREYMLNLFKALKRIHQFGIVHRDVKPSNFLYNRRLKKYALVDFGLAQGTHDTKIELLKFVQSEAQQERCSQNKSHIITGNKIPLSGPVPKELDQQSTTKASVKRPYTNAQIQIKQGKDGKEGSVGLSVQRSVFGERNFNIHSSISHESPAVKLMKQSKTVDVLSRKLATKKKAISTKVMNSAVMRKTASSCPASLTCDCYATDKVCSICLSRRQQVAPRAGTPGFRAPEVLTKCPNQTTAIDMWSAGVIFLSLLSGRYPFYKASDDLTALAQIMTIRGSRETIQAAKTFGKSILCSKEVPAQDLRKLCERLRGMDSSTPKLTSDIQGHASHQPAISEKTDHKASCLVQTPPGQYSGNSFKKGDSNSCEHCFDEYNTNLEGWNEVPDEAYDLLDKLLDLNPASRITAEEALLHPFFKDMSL
Chain of CDC7/DBF4 (Cell division cycle 7-related protein kinase/Activator of S phase kinase) (Homo sapiens) (O00311 whole entry, looked up): as the sequence (O00311 whole entry) above
Chain of CDC7/DBF4 (Cell division cycle 7-related protein kinase/Activator of S phase kinase) (Homo sapiens) (Q9UBU7 whole entry, looked up): as the sequence (Q9UBU7 whole entry) above

Regarding `CCOC(=O)c1sc(-c2ccccc2)nc1O`, the IC50 in data set [1] was over 125 µM; in data set [2], 46.7 µM.
On the same counts, the results for `CCOC(=O)c1sc(-c2ccccn2)nc1O` are over 125 µM and over 125 µM.
Regarding `O=C(O)c1sc(-c2ccncc2)nc1O`, the IC50 was over 125 µM in data set [1] and 6.13 µM in data set [2].
On the same counts, the results for `O=C(O)c1sc(-c2ccncc2)nc1-c1ccccc1` are over 125 µM and 0.172 µM.
With `CCOC(=O)c1sc(-c2ccncc2)nc1NC`, the IC50 in data set [1] is over 125 µM; in data set [2], 7.35 µM.
As to `CCOC(=O)c1sc(-c2ccncc2)nc1NCc1ccccc1`, the IC50 in data set [1] was over 125 µM; in data set [2], 38.3 µM.
For `c1ccc(-c2nc(-c3ccncc3)sc2-c2nn[nH]n2)cc1`, in that order: over 125 µM and 0.452 µM.
For `CCOC(=O)c1sc(-c2ccncc2)nc1-c1ccc(F)cc1Cl`, in that order: over 125 µM and 1.02 µM.
For `CCOC(=O)c1sc(-c2ccncc2)nc1-c1cccnc1`, in that order: over 125 µM and 8.29 µM.
Consider `Cc1ccc(-c2nc(-c3ccnc(N)n3)sc2C(N)=O)c(Cl)c1`, for which the IC50 worked out at 1.4 µM in data set [3], 7.03 µM in data set [1] and 0.00604 µM in data set [2]. The microsomal CLint at 1 µM in data set [4] is 140 µL/min/mg; in data set [5], under 14 µL/min/mg.
Regarding `CN(C)c1nc(-c2ccnc(N)n2)sc1C(N)=O`, the IC50 is 1.87 µM in data set [3], 18.2 µM in data set [1] and 0.0205 µM in data set [2]. Besides, the microsomal CLint at 1 µM in data set [4] was 26 µL/min/mg; in data set [5] it was 23 µL/min/mg.
For the molecule `CN(C)C(=O)c1sc(-c2ccncc2)nc1O`, the figures for the IC50 in data set [1] and in data set [2] were over 125 µM and 24.4 µM, respectively.
As for `CCOC(=O)c1sc(-c2cccnc2)nc1O`, the half-maximal inhibitory concentration (IC50) in data set [1] was over 125 µM; in data set [2], 32 µM.
For `O=C(NO)c1sc(-c2ccncc2)nc1-c1ccccc1`, the IC50 in data set [1] is over 125 µM; in data set [2] it was 1.69 µM.
With `N#Cc1sc(-c2ccncc2)nc1-c1ccccc1`, the IC50 in data set [1] was over 125 µM; in data set [2], 10.3 µM.
On the same counts, the results for `CCOC(=O)c1sc(-c2ccncc2)nc1-c1ccccc1O` are over 125 µM and 3.22 µM.
Consider `O=C(NCc1ccccc1)c1sc(-c2ccncc2)nc1O`, for which the values for the IC50 in data set [1] and in data set [2] were 52.1 µM and 11.6 µM, respectively.
On the same counts, the results for `CCOC(=O)c1sc(-c2ccncc2)nc1-c1ccc2ccccc2c1` are over 125 µM and over 125 µM.
On the same counts, the results for `CCOC(=O)c1sc(C(C)(C)C)nc1O` are over 125 µM and over 125 µM.
On to `CCOC(=O)c1sc(-c2cnccn2)nc1O`, for which the results for the concentration for half-maximal inhibition (IC50) in data set [1] and in data set [2] were over 125 µM and 26.5 µM, respectively.
On the same counts, the results for `CCOC(=O)c1sc(-c2ccncc2)nc1C` are over 125 µM and 25.1 µM.
As for `NC(=O)c1sc(-c2ccncc2)nc1-c1ccc(Cl)cc1Cl`, the IC50 in data set [3] was 11.5 µM; in data set [1], 0.7 µM; in data set [2], 0.0143 µM. Moreover, in data set [6], the Ratio IC50 is over 100.
For `CCOC(=O)c1sc(-c2ccc(OC)cc2)nc1O`, the IC50 in data set [1] and in data set [2] was over 125 µM each time.
Consider `NC(=O)c1sc(-c2ccnc(N)n2)nc1-c1cc(F)ccc1F`, for which the IC50 in data set [3] was determined as 3.62 µM; in data set [1], 34.8 µM; in data set [2] it was 0.0328 µM. Further, the microsomal CLint at 1 µM in data set [4] was 28 µL/min/mg; in data set [5], under 14 µL/min/mg.
On the same counts, the results for `NC(=O)c1sc(-c2ccnc(N)n2)nc1-c1ccccc1F` are 1.07 µM, over 125 µM, 0.0178 µM, under 14 µL/min/mg and under 14 µL/min/mg.
Regarding `CCOC(=O)c1sc(-c2ccncc2)nc1-c1cccc(Cl)c1Cl`, the IC50 is over 125 µM in data set [1] and 0.451 µM in data set [2].
On to `NC(=O)c1sc(-c2ccnc(N)n2)nc1-c1ccccc1C(F)(F)F`, for which the IC50 in data set [3] is 2.04 µM; in data set [1], 34.9 µM; in data set [2] it was 0.0184 µM. In addition, the microsomal CLint at 1 µM in data set [4] and in data set [5] was under 14 µL/min/mg throughout.
As for `NC(=O)c1sc(-c2ccncc2)nc1-c1ccccc1`, the values for the IC50 in data set [3], in data set [1] and in data set [2] were 23.6 µM, 34.2 µM and 0.101 µM, respectively. Also, the Ratio IC50 in data set [6] was over 100.
Consider `CCOC(=O)c1sc(-c2cc(N)ncn2)nc1-c1ccccc1`, for which the IC50 in data set [1] and in data set [2] was over 125 µM in each case.
Take `CCOC(=O)c1sc(-c2ccncc2)nc1-c1ccccc1Cl`: the figures for the concentration for half-maximal inhibition (IC50) in data set [1] and in data set [2] were over 125 µM and 0.529 µM, respectively.
As to `CCOC(=O)c1sc(-c2ccncc2)nc1-c1ccccc1`, the IC50 is over 125 µM in data set [1] and 20.5 µM in data set [2].
Take `CCOC(=O)c1sc(-c2ccnc(N)n2)nc1O`: the IC50 in data set [1] was over 125 µM; in data set [2] it was 0.0415 µM.
Consider `CCOC(=O)c1sc(-c2ccncc2)nc1N(C)C`, for which the IC50 in data set [1] was over 125 µM; in data set [2] it was 0.669 µM.
For `CCOC(=O)c1sc(-c2ccncc2)nc1-c1ccc(OC)cc1Cl`, in that order: over 125 µM and 0.855 µM.
As to `CCOC(=O)c1sc(-c2ccsc2)nc1O`, the IC50 in data set [1] is over 125 µM; in data set [2], 29.6 µM.
On the same counts, the results for `CNC(=O)c1sc(-c2ccncc2)nc1O` are over 125 µM and 8.98 µM.
With `O=C1Nc2ccccc2Nc2nc(-c3ccncc3)sc21`, the Ratio IC50 in the data set listed under Homo sapiens was 11. Besides, the IC50 in data set [1] came to 1.2 µM; in data set [2], 0.104 µM.
Take `NC(=O)c1sc(-c2ccnc(N)n2)nc1-c1cc(Cl)cc(Cl)c1`: the IC50 was 8.5 µM in data set [3], over 125 µM in data set [1] and 0.0623 µM in data set [2]. Besides, the microsomal CLint at 1 µM stood at 69 µL/min/mg in data set [4] and 67 µL/min/mg in data set [5].
On to `COc1nc(-c2ccncc2)sc1C(N)=O`, for which the IC50 in data set [3] amounted to 9.93 µM; in data set [1], 5.71 µM; in data set [2] it was 0.0955 µM. The Ratio IC50 in data set [6] was over 100.
For the molecule `CCOC(=O)c1cnc(-c2ccncc2)s1`, the values for the IC50 in data set [1] and in data set [2] were over 125 µM and 24 µM, respectively.
For `CCOC(=O)c1sc(-c2ccncc2)nc1Nc1ccccc1`, in that order: over 125 µM and over 125 µM.
As for `CCOC(=O)c1sc(-c2ccncc2)nc1N`, the values for the IC50 in data set [1] and in data set [2] were over 125 µM and 4.2 µM, respectively.
With `NC(=O)c1sc(-c2ccncc2)nc1O`, the IC50 in data set [3] was over 50 µM; in data set [1] it was over 125 µM; in data set [2] it was 0.115 µM.
On to `CCOC(=O)c1sc(-c2ccncc2)nc1-c1ccc(Cl)cc1Cl`, for which the IC50 in data set [1] is over 125 µM; in data set [2], 0.973 µM.
As for `NNC(=O)c1sc(-c2ccncc2)nc1-c1ccccc1`, the IC50 was over 125 µM in data set [1] and 0.472 µM in data set [2].
With `CCOC(=O)c1sc(-c2ccnc(N)c2)nc1-c1ccccc1`, the values for the IC50 in data set [1] and in data set [2] were over 125 µM and 19.9 µM, respectively.
`CCOC(=O)c1sc(-c2ccncc2)nc1OC`: the IC50 in data set [1] was over 125 µM; in data set [2], 17.2 µM.
As for `c1ccc(-c2nc(-c3ccncc3)sc2-c2nnco2)cc1`, the IC50 in data set [1] was over 125 µM; in data set [2], 3.87 µM.
On the same counts, the results for `CCOC(=O)c1sc(-c2ccnc(CC)c2)nc1O` are over 125 µM and 7.5 µM.
